From ChEMBL document CHEMBL3102784, “Salicylanilide diethyl phosphates: synthesis, antimicrobial activity and cytotoxicity” (Bioorg Med Chem, 2014)
Values after ≈ are worked out from the molar mass of the structure shown. Active and inactive are the calls of the source. The calls are words filed in the database; no cut-off is given here.

Legend:
Nakaseomyces glabratus = experiment: Antifungal activity against Candida glabrata 20/I at 500 micromol/L after 24 to 48 hrs by broth microdilution method; assay type: functional, organism-based
Outline: (§1)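 Broth microdilution in RPMI 1640 with glutamine, fluconazole as reference. For yeasts, MIC is ≥80% growth reduction (IC80) versus control. For filamentous fungi, the value is expressed as IC50. Readings at 24 and 48 h.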

[1] = test system: Trichophyton mentagrophytes; experiment: Antifungal activity against Trichophyton mentagrophytes 445 after 72 hrs by broth microdilution method; assay type: functional; conditions: Trichophyton mentagrophytes, 445, 72 h
Outline: (§2)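 Filamentous dermatophyte tested by broth microdilution in RPMI 1640 with glutamine, fluconazole as reference. Value expressed as IC50 relative to growth control. Read at 72 and 120 h.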

[2] = test system: Staphylococcus epidermidis; experiment: Antibacterial activity against Staphylococcus epidermidis H 6966/08 after 24 hrs by broth microdilution method; assay type: functional; conditions: H 6966/08, 24 h
Outline: (§3)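 Broth microdilution in Mueller–Hinton broth, compounds dissolved in DMSO, tested over a dilution series from 500 downward. MIC taken as ≥95% growth reduction (IC95) versus drug-free control. Benzylpenicillin comparator. Readings at 24 and 48 h.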

Mycobacterium kansasii [3] = experiment: Antimycobacterial activity against Mycobacterium kansasii 6509/96 after 7 days; assay type: functional; conditions: 6509/96, 168 h
Outline: (§4)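 Micromethod MIC in Šula's semisynthetic medium at 37 °C. Compounds added in DMSO at 1000 down to 0.032 µmol/L. Isoniazid standard in sterile water at 0.5–250 µmol/L. Inocula: H37Rv 10^3, M. avium 10^5, M. kansasii 10^4. Read at 14 and 21 d, plus 7 d for M. kansasii.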

Enterococcus sp. = experiment: Antibacterial activity against Enterococcus sp. J 14365/08 at 500 micromol/L after 24 to 48 hrs by broth microdilution method; assay type: functional, organism-based; outline: as §3
Aspergillus fumigatus [4] = experiment: Antifungal activity against Aspergillus fumigatus 231 after 24 hrs by broth microdilution method; assay type: functional; conditions: Aspergillus fumigatus, 231, 24 h; outline: as §1
Lichtheimia corymbifera [5] = experiment: Antifungal activity against Absidia corymbifera 272 after 24 hrs by broth microdilution method; assay type: functional; conditions: Lichtheimia corymbifera, 272, 24 h; outline: as §1
Escherichia coli = experiment: Antibacterial activity against Escherichia coli CCM 4517 at 500 micromol/L after 24 to 48 hrs by broth microdilution method; assay type: functional, organism-based; outline: as §3
Aspergillus fumigatus [6] = experiment: Antifungal activity against Aspergillus fumigatus 231 after 48 hrs by broth microdilution method; assay type: functional; conditions: Aspergillus fumigatus, 231, 48 h; outline: as §1
Mycobacterium avium [7] = experiment: Antimycobacterial activity against isoniazid, rifampicin, ethambutol and ofloxacin-resistant Mycobacterium avium My 330/88 after 21 days; assay type: functional; conditions: My 330/88, 504 h; outline: as §4
Pichia kudriavzevii [8] = experiment: Antifungal activity against Candida krusei E28 after 24 hrs by broth microdilution method; assay type: functional; conditions: E28, 24 h; outline: as §1
Mycobacterium avium [9] = experiment: Antimycobacterial activity against isoniazid, rifampicin, ethambutol and ofloxacin-resistant Mycobacterium avium My 330/88 after 14 days; assay type: functional; conditions: My 330/88, 336 h; outline: as §4
Mycobacterium kansasii [10] = experiment: Antimycobacterial activity against Mycobacterium kansasii My 235/80 after 21 days; assay type: functional; conditions: My 235/80, 504 h; outline: as §4
Candida albicans [11] = experiment: Antifungal activity against Candida albicans ATCC 44859 after 48 hrs by broth microdilution method; assay type: functional; conditions: ATCC 44859, 48 h; outline: as §1
Mycobacterium kansasii [12] = experiment: Antimycobacterial activity against Mycobacterium kansasii 6509/96 after 14 days; assay type: functional; conditions: 6509/96, 336 h; outline: as §4
Candida albicans [13] = experiment: Antifungal activity against Candida albicans ATCC 44859 after 24 hrs by broth microdilution method; assay type: functional; conditions: ATCC 44859, 24 h; outline: as §1
Staphylococcus aureus [14] = experiment: Antibacterial activity against methicillin-resistant Staphylococcus aureus H 5996/08 after 24 hrs by broth microdilution method; assay type: functional; conditions: H 5996/08, 24 h; outline: as §3
Staphylococcus aureus [15] = experiment: Antibacterial activity against methicillin-resistant Staphylococcus aureus H 5996/08 after 48 hrs by broth microdilution method; assay type: functional; conditions: H 5996/08, 48 h; outline: as §3
Mycobacterium kansasii [16] = experiment: Antimycobacterial activity against Mycobacterium kansasii 6509/96 after 21 days; assay type: functional; conditions: 6509/96, 504 h; outline: as §4
Klebsiella pneumoniae [17] = experiment: Antibacterial activity against Klebsiella pneumoniae D 11750/08 at 500 micromol/L after 24 to 48 hrs by broth microdilution method; assay type: functional, organism-based; outline: as §3
[18] = test system: Trichophyton mentagrophytes; experiment: Antifungal activity against Trichophyton mentagrophytes 445 after 120 hrs by broth microdilution method; assay type: functional; conditions: Trichophyton mentagrophytes, 445, 120 h; outline: as §2
Trichosporon asahii [19] = experiment: Antifungal activity against Trichosporon asahii 1188 after 48 hrs by broth microdilution method; assay type: functional; conditions: Trichosporon asahii, 1188, 48 h; outline: as §1
[20] = test system: Staphylococcus epidermidis; experiment: Antibacterial activity against Staphylococcus epidermidis H 6966/08 after 48 hrs by broth microdilution method; assay type: functional; conditions: H 6966/08, 48 h; outline: as §3
Pseudomonas aeruginosa = experiment: Antibacterial activity against Pseudomonas aeruginosa CCM 1961 at 500 micromol/L after 24 to 48 hrs by broth microdilution method; assay type: functional, organism-based; outline: as §3
Pichia kudriavzevii [21] = experiment: Antifungal activity against Candida krusei E28 after 48 hrs by broth microdilution method; assay type: functional; conditions: E28, 48 h; outline: as §1
HepG2 = experiment: Cytotoxicity against human HepG2 cells after 24 hrs by CellTiter assay; assay type: cell-based; conditions: HepG2, 24 h
Outline: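 HepG2 cells (passage 27–33) in MEM with 10% FBS, L-glutamine and NEAA, seeded at 1×10^4 per well. Treated next day with compounds at 0.1–100 µM (or 0.1–25 µmol/L), triplicates, <1% DMSO, for 24 h at 37 °C, 5% CO2. MTS reagent added for 2 h, absorbance read at 490 nm. IC50 taken against untreated (100%) and 10% DMSO (0%) controls.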

Staphylococcus aureus [22] = experiment: Antibacterial activity against Staphylococcus aureus CCM 4516/08 after 48 hrs by broth microdilution method; assay type: functional; conditions: CCM 4516/08, 48 h; outline: as §3
Lichtheimia corymbifera [23] = experiment: Antifungal activity against Absidia corymbifera 272 after 48 hrs by broth microdilution method; assay type: functional; conditions: Lichtheimia corymbifera, 272, 48 h; outline: as §1
[24] = test system: Mycobacterium tuberculosis; experiment: Antimycobacterial activity against Mycobacterium tuberculosis H37Rv My 331/88 after 21 days; assay type: functional; conditions: H37Rv My 331/88, 504 h; outline: as §4
[25] = test system: Mycobacterium tuberculosis; experiment: Antimycobacterial activity against Mycobacterium tuberculosis H37Rv My 331/88 after 14 days; assay type: functional; conditions: H37Rv My 331/88, 336 h; outline: as §4
Klebsiella pneumoniae [26] = experiment: Antibacterial activity against ESBL-positive Klebsiella pneumoniae J 14368/08 at 500 micromol/L after 24 to 48 hrs by broth microdilution method; assay type: functional, organism-based; outline: as §3
Mycobacterium kansasii [27] = experiment: Antimycobacterial activity against Mycobacterium kansasii My 235/80 after 7 days; assay type: functional; conditions: My 235/80, 168 h; outline: as §4
Staphylococcus aureus [28] = experiment: Antibacterial activity against Staphylococcus aureus CCM 4516/08 after 24 hrs by broth microdilution method; assay type: functional; conditions: CCM 4516/08, 24 h; outline: as §3
Candida tropicalis = experiment: Antifungal activity against Candida tropicalis 156 at 500 micromol/L after 24 to 48 hrs by broth microdilution method; assay type: functional, organism-based; outline: as §1
Mycobacterium kansasii [29] = experiment: Antimycobacterial activity against Mycobacterium kansasii My 235/80 after 14 days; assay type: functional; conditions: My 235/80, 336 h; outline: as §4
Trichosporon asahii [30] = experiment: Antifungal activity against Trichosporon asahii 1188 after 24 hrs by broth microdilution method; assay type: functional; conditions: Trichosporon asahii, 1188, 24 h; outline: as §1

For `CCOP(=O)(OCC)Oc1cc(Cl)ccc1C(=O)Nc1ccc(C(F)(F)F)cc1`, the Activity (Nakaseomyces glabratus) was “inactive”, the MIC50 [1] was 250 µM (≈ 113 µg/mL) and the MIC95 [2] was 31.2 µM (≈ 14.1 µg/mL). The MIC (Mycobacterium kansasii [3]) was 1 µM (≈ 0.452 µg/mL), the Activity (Enterococcus sp.) was “inactive” and the MIC50 (Aspergillus fumigatus [4]) was > 500 µM. For the same molecule, the MIC50 (Lichtheimia corymbifera [5]) was > 500 µM, the Activity (Escherichia coli) was “inactive” and the MIC50 (Aspergillus fumigatus [6]) was > 500 µM. For the same molecule, the MIC (Mycobacterium avium [7]) was 4 µM (≈ 1.81 µg/mL), the MIC80 (Pichia kudriavzevii [8]) was > 500 µM and the MIC (Mycobacterium avium [9]) was 4 µM (≈ 1.81 µg/mL). For the same molecule, the MIC (Mycobacterium kansasii [10]) was 1 µM (≈ 0.452 µg/mL), the MIC80 (Candida albicans [11]) was > 500 µM and the MIC (Mycobacterium kansasii [12]) was 2 µM (≈ 0.904 µg/mL). For the same molecule, the MIC80 (Candida albicans [13]) was > 500 µM, the MIC95 (Staphylococcus aureus [14]) was 62.5 µM (≈ 28.2 µg/mL) and the MIC95 (Staphylococcus aureus [15]) was 62.5 µM (≈ 28.2 µg/mL). For the same molecule, the MIC (Mycobacterium kansasii [16]) was 2 µM (≈ 0.904 µg/mL), the Activity (Klebsiella pneumoniae [17]) was “inactive” and the MIC50 [18] was 250 µM (≈ 113 µg/mL). For the same molecule, the MIC80 (Trichosporon asahii [19]) was > 500 µM, the MIC95 [20] was 31.2 µM (≈ 14.1 µg/mL) and the Activity (Pseudomonas aeruginosa) was “inactive”. The MIC80 (Pichia kudriavzevii [21]) was > 500 µM, the IC50 (HepG2) was 2510 nM and the MIC95 (Staphylococcus aureus [22]) was 31.2 µM (≈ 14.1 µg/mL). For the same molecule, the MIC50 (Lichtheimia corymbifera [23]) was > 500 µM, the MIC [24] was 1 µM (≈ 0.452 µg/mL) and the MIC [25] was 1 µM (≈ 0.452 µg/mL). The Activity (Klebsiella pneumoniae [26]) was “inactive”, the MIC (Mycobacterium kansasii [27]) was 0.5 µM (≈ 0.226 µg/mL) and the MIC95 (Staphylococcus aureus [28]) was 31.2 µM (≈ 14.1 µg/mL). For the same molecule, the Activity (Candida tropicalis) was “inactive”, the MIC (Mycobacterium kansasii [29]) was 1 µM (≈ 0.452 µg/mL) and the MIC80 (Trichosporon asahii [30]) was > 500 µM.
